The target in data set [1] is T1, Free fatty acid receptor 4 (Homo sapiens) (UniProt Q5NUL3).
T1 sequence (whole entry): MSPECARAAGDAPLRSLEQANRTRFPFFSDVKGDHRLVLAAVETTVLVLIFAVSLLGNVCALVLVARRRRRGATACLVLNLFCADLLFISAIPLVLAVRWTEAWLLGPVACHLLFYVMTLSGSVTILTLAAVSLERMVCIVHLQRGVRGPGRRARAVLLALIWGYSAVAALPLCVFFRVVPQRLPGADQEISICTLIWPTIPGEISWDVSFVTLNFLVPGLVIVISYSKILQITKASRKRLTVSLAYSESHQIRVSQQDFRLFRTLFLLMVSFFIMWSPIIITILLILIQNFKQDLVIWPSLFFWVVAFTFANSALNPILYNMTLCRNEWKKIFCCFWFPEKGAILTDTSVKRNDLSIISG
Nature of the data set: Agonist activity at human FFA4 receptor expressed in HEK293 cells assessed as induction of calcium flux at 10 uM by fluorimetry. Format: functional, cell-based.

Data set [2] concerns the target T2, Peroxisome proliferator-activated receptor alpha (Homo sapiens) (UniProt Q07869).
T2 sequence (whole entry): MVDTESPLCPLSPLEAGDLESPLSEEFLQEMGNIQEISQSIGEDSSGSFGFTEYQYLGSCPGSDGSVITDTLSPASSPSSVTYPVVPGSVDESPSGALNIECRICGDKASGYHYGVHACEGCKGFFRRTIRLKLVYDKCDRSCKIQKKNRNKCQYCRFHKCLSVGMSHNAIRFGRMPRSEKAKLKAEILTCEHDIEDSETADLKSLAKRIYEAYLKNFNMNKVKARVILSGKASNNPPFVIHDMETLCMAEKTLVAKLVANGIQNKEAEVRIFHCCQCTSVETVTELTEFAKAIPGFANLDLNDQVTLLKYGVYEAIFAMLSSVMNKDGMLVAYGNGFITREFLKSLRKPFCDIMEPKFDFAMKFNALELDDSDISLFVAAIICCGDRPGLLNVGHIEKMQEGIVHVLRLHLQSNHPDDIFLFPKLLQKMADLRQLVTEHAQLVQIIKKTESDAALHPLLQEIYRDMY
In words: Agonist activity at human PPARalpha expressed in Escherichia coli assessed as induction of calcium flux at 10 uM by fluorimetry.

In data set [3] the target is T3, Oxysterols receptor LXR-alpha (Homo sapiens) (UniProt Q13133).
T3 sequence (whole entry): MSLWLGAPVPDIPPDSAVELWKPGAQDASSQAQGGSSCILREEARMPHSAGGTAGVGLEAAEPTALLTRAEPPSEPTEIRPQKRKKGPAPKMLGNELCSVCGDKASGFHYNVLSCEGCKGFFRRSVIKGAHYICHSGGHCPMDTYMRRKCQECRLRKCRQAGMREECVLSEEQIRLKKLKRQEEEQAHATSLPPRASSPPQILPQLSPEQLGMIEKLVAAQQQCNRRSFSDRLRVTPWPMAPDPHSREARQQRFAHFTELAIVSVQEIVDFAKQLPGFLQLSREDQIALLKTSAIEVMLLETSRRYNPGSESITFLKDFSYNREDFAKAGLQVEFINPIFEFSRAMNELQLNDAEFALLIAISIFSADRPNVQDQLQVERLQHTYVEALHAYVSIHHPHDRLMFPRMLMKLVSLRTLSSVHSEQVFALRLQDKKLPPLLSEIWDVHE
In words: Antagonist activity at human LXRalpha expressed in Escherichia coli assessed as inhibition of T0901317-induced calcium flux at 10 uM by fluorimetry.

Data set [4] deals with T4, Oxysterols receptor LXR-beta (Homo sapiens) (UniProt P55055).
T4 sequence (whole entry): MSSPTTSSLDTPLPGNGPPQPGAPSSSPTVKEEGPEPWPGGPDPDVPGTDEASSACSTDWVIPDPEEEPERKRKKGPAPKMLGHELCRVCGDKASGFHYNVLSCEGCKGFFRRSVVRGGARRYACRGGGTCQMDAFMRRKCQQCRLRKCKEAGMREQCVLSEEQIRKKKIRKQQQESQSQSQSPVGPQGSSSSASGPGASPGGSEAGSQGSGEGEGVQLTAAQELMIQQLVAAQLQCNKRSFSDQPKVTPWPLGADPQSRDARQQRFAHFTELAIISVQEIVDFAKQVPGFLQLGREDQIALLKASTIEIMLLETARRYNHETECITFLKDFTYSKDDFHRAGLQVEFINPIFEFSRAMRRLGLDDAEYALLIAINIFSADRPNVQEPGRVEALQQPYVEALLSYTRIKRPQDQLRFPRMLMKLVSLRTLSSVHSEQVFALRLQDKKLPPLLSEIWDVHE
In words: Agonist activity at human LXRbeta expressed in Escherichia coli assessed as induction of calcium flux at 10 uM by fluorimetry.

A short description of data set [5]: Aqueous solubility of the compound in PBS buffer at pH 7.4 after 24 hrs by HPLC analysis. Format: physicochemical.
A short description of data set [6]: Metabolic stability in Balb/c mouse primary hepatocytes assessed as compound recovery after 2 hrs by LC-MS/MS analysis. Format: ADME, cell-based, Hepatocyte. The note with it: read-out: Drug recovery.
Data set [7] in a line: Half life in Balb/c mouse at 5 mg/kg, iv by HPLC-MS/MS analysis. The note with it: in vivo. Format: ADME, organism-based. In a few lines:
(§1)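 Balb/c mice dosed at 5 mg/kg iv or 10 mg/kg po. Plasma concentrations over time used to derive t1/2, AUC0–∞, Vd and total clearance (iv), and tmax, Cmax, AUC0–∞ and oral bioavailability (po).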

Data set [8] can be described thus: AUC (0 to infinity) in Balb/c mouse at 10 mg/kg, po by HPLC-MS/MS analysis. Format: ADME, organism-based. Also noted: dose 10 mg/kg, route oral, time infinity. The note with it: in vivo. In a few lines: as §1
A short description of data set [9]: Clearance in Balb/c mouse primary hepatocytes per million cells after 2 hrs by LC-MS/MS analysis. Format: ADME, cell-based, Hepatocyte. The note with it: read-out: CLH.

In brackets after ≈: the same amount, converted by molar mass. Activity calls are given as the source filed them. The calls are words filed in the database; no cut-off is given here.

With `Cc1noc(C)c1-c1ccc(C(=O)N2[C@@H](c3ccccc3Cl)SC[C@H]2C(=O)O)cc1`, the result in [1], in [2] and in data set [4] was inactive. For the same compound, the inhibition result in [3] is “inactive”. In data set [5], this compound showed a solubility at 24 h of 182 µM (≈ 80.6 µg/mL). Besides, the remaining at 2 h in [6] amounted to 72%. In addition, the half-life in data set [7] is 2.3 h. The same compound had an AUC(0-inf) in data set [8] of 2600 ng·h/mL. Moreover, in data set [9], the hepatocyte CLint is less than 8 µL/min/1e6 cells.

These data come from ChEMBL document CHEMBL4152367, “Discovery of a Potent Thiazolidine Free Fatty Acid Receptor 2 Agonist with Favorable Pharmacokinetic Properties” (J Med Chem, 2018).
